Test results published in ChEMBL document CHEMBL1914443, “Inhibition of c-Kit, VEGFR-2 (KDR), and ABCG2 by analogues of OSI-930” (Bioorg Med Chem Lett, 2011).

What was measured:
[1] = target: Receptor-type tyrosine-protein kinase FLT3 (Homo sapiens) (UniProt P36888); experiment: Inhibition of Flt3 using Tyr 02 peptide as substrate at 10 uM after 60 mins by Z'-LYTE assay
[2] = target: Vascular endothelial growth factor receptor 1 (Homo sapiens) (UniProt P17948); experiment: Inhibition of VEGFR1 using Tyr 04 peptide as substrate at 1 uM after 60 mins by Z'-LYTE assay
[3] = target: Platelet-derived growth factor receptor alpha (Homo sapiens) (UniProt P16234); experiment: Inhibition of PDGFRalpha using Tyr 04 peptide as substrate at 1 uM after 60 mins by Z'-LYTE assay
[4] = target: T1, Mast/stem cell growth factor receptor Kit (Homo sapiens, UniProt P10721); experiment: Inhibition of c-Kit using Tyr 06 peptide as substrate at 10 uM after 60 mins by Z'-LYTE assay
T1 sequence (P10721 whole entry): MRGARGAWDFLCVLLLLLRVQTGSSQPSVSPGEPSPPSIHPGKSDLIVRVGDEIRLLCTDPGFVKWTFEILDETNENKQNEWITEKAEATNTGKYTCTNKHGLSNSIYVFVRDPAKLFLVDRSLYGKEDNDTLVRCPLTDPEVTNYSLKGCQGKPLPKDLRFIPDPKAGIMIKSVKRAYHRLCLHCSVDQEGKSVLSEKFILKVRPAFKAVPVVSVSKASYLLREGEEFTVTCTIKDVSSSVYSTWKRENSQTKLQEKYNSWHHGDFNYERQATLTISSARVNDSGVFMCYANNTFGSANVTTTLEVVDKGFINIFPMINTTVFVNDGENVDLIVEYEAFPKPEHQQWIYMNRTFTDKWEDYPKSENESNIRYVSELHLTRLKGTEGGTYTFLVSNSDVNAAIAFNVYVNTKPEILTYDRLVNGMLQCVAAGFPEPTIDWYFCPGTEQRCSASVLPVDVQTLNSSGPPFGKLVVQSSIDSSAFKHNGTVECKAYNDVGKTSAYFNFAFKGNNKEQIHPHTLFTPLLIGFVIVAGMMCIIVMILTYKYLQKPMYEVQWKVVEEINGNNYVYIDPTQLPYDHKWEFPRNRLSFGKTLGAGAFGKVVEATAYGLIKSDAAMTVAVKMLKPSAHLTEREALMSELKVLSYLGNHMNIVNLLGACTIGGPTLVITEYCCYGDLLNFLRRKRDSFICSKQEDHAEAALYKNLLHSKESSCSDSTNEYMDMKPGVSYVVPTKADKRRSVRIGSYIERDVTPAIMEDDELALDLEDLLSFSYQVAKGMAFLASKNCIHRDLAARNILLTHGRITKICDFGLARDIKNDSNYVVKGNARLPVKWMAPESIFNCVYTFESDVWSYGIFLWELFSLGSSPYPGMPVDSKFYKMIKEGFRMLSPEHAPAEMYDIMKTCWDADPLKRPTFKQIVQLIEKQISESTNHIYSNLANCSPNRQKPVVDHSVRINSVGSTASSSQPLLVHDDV

[5] = target: Vascular endothelial growth factor receptor 3 (Homo sapiens) (UniProt P35916); experiment: Inhibition of VEGFR3 using Tyr 04 peptide as substrate at 10 uM after 60 mins by Z'-LYTE assay
[6] = target: Angiopoietin-1 receptor (Homo sapiens) (UniProt Q02763); experiment: Inhibition of Tie-2 using Tyr 05 peptide as substrate at 1 uM after 60 mins by Z'-LYTE assay
Angiopoietin-1 receptor (Homo sapiens), sequence (Q02763 whole entry): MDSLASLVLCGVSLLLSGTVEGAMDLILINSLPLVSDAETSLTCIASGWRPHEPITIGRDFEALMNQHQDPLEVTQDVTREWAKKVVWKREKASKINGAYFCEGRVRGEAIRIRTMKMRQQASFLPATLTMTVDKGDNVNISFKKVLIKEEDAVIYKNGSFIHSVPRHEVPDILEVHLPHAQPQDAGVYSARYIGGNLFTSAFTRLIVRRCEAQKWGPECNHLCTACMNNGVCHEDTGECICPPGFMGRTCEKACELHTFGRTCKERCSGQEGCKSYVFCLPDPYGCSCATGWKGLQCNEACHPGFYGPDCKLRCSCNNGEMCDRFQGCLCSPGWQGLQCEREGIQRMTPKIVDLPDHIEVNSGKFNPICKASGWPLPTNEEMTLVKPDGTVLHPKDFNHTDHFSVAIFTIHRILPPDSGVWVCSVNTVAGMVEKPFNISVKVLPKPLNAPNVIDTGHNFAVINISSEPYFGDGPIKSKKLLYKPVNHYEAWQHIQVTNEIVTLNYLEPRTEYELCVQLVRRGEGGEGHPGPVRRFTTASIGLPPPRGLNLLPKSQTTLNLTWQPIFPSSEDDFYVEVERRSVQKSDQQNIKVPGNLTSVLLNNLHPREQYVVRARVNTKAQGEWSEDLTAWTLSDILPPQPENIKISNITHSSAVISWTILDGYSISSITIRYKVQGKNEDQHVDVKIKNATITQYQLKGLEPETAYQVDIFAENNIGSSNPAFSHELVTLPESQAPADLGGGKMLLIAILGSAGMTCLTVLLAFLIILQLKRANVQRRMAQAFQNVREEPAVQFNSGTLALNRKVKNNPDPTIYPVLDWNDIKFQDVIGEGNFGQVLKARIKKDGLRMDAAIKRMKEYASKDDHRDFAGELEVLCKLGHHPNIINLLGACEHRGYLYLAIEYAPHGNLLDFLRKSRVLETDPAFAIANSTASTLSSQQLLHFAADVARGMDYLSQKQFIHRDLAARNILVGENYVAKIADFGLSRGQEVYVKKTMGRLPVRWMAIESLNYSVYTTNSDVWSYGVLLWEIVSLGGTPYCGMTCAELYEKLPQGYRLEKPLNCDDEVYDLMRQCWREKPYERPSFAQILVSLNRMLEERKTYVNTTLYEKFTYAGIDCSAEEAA

[7] = target: T2, Vascular endothelial growth factor receptor 2 (Homo sapiens, UniProt P35968); experiment: Inhibition of KDR using Tyr 01 peptide as substrate at 10 uM after 60 mins by Z'-LYTE assay
T2 sequence (P35968 whole entry): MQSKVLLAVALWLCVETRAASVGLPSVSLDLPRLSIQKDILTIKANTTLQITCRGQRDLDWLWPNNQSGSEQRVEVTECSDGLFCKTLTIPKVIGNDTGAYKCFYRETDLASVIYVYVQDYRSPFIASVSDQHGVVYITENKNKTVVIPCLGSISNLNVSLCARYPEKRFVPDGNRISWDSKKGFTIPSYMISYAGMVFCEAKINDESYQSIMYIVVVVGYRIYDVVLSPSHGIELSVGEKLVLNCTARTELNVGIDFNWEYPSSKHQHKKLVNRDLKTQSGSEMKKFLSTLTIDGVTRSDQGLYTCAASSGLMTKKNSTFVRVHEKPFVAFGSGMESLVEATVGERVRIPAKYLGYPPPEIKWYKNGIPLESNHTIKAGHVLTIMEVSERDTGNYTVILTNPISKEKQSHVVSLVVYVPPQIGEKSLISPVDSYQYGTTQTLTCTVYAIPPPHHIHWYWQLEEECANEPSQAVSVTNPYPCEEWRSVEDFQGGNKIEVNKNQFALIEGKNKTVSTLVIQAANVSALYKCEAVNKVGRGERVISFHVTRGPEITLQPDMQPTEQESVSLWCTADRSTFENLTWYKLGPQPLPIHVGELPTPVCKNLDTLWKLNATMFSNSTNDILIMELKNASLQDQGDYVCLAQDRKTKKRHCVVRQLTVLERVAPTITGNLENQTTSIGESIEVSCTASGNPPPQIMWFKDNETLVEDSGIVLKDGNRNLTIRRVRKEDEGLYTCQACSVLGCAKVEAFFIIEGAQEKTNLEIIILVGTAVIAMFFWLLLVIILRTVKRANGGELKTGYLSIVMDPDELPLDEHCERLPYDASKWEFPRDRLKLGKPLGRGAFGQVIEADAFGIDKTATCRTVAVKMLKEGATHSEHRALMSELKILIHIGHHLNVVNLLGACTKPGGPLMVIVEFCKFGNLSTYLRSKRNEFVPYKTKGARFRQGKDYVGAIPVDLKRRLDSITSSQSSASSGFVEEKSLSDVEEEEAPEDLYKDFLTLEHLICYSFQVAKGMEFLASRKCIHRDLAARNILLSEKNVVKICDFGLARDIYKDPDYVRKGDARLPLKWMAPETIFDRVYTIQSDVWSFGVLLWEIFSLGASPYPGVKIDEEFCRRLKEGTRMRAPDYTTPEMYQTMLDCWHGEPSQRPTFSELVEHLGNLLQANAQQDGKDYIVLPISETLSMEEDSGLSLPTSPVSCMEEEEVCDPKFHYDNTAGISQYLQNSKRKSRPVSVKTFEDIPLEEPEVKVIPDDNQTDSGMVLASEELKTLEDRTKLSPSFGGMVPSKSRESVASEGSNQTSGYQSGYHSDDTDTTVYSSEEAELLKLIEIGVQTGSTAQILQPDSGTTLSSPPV

[8] = target: T2, Vascular endothelial growth factor receptor 2; experiment: Inhibition of KDR using Tyr 01 peptide as substrate at 1 uM after 60 mins by Z'-LYTE assay
[9] = target: Receptor-type tyrosine-protein kinase FLT3 (Homo sapiens) (UniProt P36888); experiment: Inhibition of Flt3 using Tyr 02 peptide as substrate at 1 uM after 60 mins by Z'-LYTE assay
[10] = target: T1, Mast/stem cell growth factor receptor Kit; experiment: Inhibition of c-Kit using Tyr 06 peptide as substrate at 1 uM after 60 mins by Z'-LYTE assay
[11] = target: Vascular endothelial growth factor receptor 1 (Homo sapiens) (UniProt P17948); experiment: Inhibition of VEGFR1 using Tyr 04 peptide as substrate at 10 uM after 60 mins by Z'-LYTE assay
[12] = target: Platelet-derived growth factor receptor beta (Homo sapiens) (UniProt P09619); experiment: Inhibition of PDGFRbeta using Tyr 04 peptide as substrate at 1 uM after 60 mins by Z'-LYTE assay
[13] = target: Platelet-derived growth factor receptor alpha (Homo sapiens) (UniProt P16234); experiment: Inhibition of PDGFRalpha using Tyr 04 peptide as substrate at 10 uM after 60 mins by Z'-LYTE assay
[14] = target: Vascular endothelial growth factor receptor 3 (Homo sapiens) (UniProt P35916); experiment: Inhibition of VEGFR3 using Tyr 04 peptide as substrate at 1 uM after 60 mins by Z'-LYTE assay
[15] = target: Platelet-derived growth factor receptor beta (Homo sapiens) (UniProt P09619); experiment: Inhibition of PDGFRbeta using Tyr 04 peptide as substrate at 10 uM after 60 mins by Z'-LYTE assay
[16] = target: Angiopoietin-1 receptor (Homo sapiens) (UniProt Q02763); experiment: Inhibition of Tie-2 using Tyr 05 peptide as substrate at 10 uM after 60 mins by Z'-LYTE assay
ABCG2 = target: T3, ABCG2 (Homo sapiens, UniProt Q9UNQ0); experiment: Inhibition of ATP-dependent ABCG2 pump assessed as ratio of compound IC50 for HEK/ABCG2-482-R2 cells to IC50 for HEK293/pcDNA3.1 cells after 72 hrs by MTT assay; details: HEK/ABCG2-482-R2 cells versus HEK293/pcDNA3.1 cells, read-out: Ratio IC50
T3 sequence (Q9UNQ0 whole entry): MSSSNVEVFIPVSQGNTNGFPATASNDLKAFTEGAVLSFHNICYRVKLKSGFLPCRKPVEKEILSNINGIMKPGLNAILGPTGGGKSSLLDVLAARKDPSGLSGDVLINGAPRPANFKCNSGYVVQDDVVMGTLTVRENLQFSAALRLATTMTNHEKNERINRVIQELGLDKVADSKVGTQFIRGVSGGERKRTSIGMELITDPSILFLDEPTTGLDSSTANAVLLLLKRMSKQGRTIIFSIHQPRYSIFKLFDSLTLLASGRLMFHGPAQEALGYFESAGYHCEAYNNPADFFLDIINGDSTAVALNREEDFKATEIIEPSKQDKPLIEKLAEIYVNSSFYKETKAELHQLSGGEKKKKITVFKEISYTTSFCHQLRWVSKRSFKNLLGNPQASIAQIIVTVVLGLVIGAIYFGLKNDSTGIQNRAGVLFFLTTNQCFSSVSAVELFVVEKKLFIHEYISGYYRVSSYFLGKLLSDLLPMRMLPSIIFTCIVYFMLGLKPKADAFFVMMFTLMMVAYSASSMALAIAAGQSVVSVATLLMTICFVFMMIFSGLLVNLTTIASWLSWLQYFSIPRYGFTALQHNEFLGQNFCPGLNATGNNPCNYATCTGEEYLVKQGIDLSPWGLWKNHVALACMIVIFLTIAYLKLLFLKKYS
How it was run: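 Fold-resistance was calculated as mitoxantrone IC50 in HEK/ABCG2-482-R2 (wild-type ABCG2-transfected) cells divided by mitoxantrone IC50 in HEK293/pcDNA3 parental cells, with or without analogue at 10 μM. FTC at 2.5 μM served as the reference. Cell survival was measured by MTT. Results are means ± SD of at least three independent experiments, each run in triplicate.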

Receptor-type tyrosine-protein kinase FLT3 (Homo sapiens), sequence (P36888 whole entry): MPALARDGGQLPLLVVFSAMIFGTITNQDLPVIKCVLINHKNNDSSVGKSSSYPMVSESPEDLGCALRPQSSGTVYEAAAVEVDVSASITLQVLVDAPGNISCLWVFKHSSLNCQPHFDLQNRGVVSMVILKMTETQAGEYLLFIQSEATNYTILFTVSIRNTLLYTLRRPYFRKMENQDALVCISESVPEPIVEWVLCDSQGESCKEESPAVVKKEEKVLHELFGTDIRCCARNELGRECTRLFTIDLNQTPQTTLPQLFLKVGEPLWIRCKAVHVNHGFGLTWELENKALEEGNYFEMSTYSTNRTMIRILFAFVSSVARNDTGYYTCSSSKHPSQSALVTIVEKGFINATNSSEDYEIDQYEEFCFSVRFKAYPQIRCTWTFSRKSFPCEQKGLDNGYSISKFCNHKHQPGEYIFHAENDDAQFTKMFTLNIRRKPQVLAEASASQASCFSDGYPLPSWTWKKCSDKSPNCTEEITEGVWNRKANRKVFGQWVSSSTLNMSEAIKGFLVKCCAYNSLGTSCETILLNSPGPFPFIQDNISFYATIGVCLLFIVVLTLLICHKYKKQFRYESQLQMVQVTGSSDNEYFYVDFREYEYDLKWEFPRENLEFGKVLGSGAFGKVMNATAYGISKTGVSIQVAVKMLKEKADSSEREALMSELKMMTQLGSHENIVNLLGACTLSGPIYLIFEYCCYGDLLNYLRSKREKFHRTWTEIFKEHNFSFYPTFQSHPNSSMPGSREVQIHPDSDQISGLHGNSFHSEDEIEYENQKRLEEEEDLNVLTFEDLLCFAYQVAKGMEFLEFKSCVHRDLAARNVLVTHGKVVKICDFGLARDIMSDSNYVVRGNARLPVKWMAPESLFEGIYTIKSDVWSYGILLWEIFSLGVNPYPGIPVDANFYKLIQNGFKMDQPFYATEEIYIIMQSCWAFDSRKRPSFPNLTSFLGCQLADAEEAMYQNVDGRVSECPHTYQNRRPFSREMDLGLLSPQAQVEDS

| inhibition [1] [%] | inhibition [2] [%] | inhibition [3] [%] | inhibition [4] [%] | inhibition [5] [%] | inhibition [6] [%] | inhibition [7] [%] | inhibition [8] [%] | inhibition [9] [%] | inhibition [10] [%] | inhibition [11] [%] | inhibition [12] [%] | inhibition [13] [%] | inhibition [14] [%] | inhibition [15] [%] | inhibition [16] [%] | Compound | selectivity ratio at 72 h (ABCG2) |
| --- | --- | --- | --- | --- | --- | --- | --- | --- | --- | --- | --- | --- | --- | --- | --- | --- | --- |
| < 40 | < 40 | < 40 | < 40 | < 40 | < 40 | < 40 | < 40 | < 40 | < 40 | < 40 | < 40 | < 40 | < 40 | < 40 | < 40 | Nc1cccc(CNc2ccsc2C(=O)Nc2ccc(OC(F)(F)F)cc2)c1 |  |
| < 40 | < 40 | < 40 | < 40 | < 40 | < 40 | < 40 | < 40 | < 40 | < 40 | < 40 | < 40 | < 40 | < 40 | < 40 | < 40 | O=C(Nc1ccc(OC(F)(F)F)cc1)c1sccc1NCc1ccc([N+](=O)[O-])cc1 |  |
| < 40 | < 40 | < 40 | < 40 | < 40 | < 40 | < 40 | < 40 | < 40 | < 40 | < 40 | < 40 | < 40 | < 40 | < 40 | < 40 | O=C(Nc1ccc(OC(F)(F)F)cc1)c1sccc1NCc1cccc([N+](=O)[O-])c1 |  |
| < 40 | < 40 | < 40 | < 40 | < 40 | < 40 | < 40 | < 40 | < 40 | < 40 | < 40 | < 40 | < 40 | < 40 | < 40 | < 40 | O=C(Nc1ccc(OC(F)(F)F)cc1)c1sccc1NCc1ccccc1[N+](=O)[O-] |  |
| < 40 | < 40 | < 40 | < 40 | < 40 | < 40 | < 40 | < 40 | < 40 | < 40 | < 40 | < 40 | < 40 | < 40 | < 40 | < 40 | O=C(Nc1ccc(OC(F)(F)F)cc1)c1sccc1NCc1cccc(N=C=S)c1 |  |
|  |  |  | 58 |  |  | < 40 | < 40 |  | < 40 |  |  |  |  |  |  | CC(=O)Nc1cccc(CNc2ccsc2C(=O)Nc2ccc(OC(F)(F)F)cc2)c1 |  |

More lines, now with the values behind:

| Compound | inhibition [1] [%] | inhibition [2] [%] | inhibition [3] [%] | inhibition [4] [%] | inhibition [5] [%] | inhibition [6] [%] | inhibition [7] [%] | inhibition [8] [%] | inhibition [9] [%] | inhibition [10] [%] | inhibition [11] [%] | inhibition [12] [%] | inhibition [13] [%] | inhibition [14] [%] | inhibition [15] [%] | inhibition [16] [%] | selectivity ratio at 72 h (ABCG2) |
| --- | --- | --- | --- | --- | --- | --- | --- | --- | --- | --- | --- | --- | --- | --- | --- | --- | --- |
| O=C(Nc1ccc(OC(F)(F)F)cc1)c1sccc1NCc1ccc(O)cc1 |  |  |  | 68 |  |  | 54 | < 40 |  | < 40 |  |  |  |  | 44 |  |  |
| O=C(Nc1ccc(OC(F)(F)F)cc1)c1sccc1NCc1ccc(N=C=S)cc1 | < 40 | < 40 | < 40 | < 40 | < 40 | < 40 | < 40 | < 40 | < 40 | < 40 | < 40 | < 40 | < 40 | < 40 | < 40 | < 40 |  |
| O=C1c2c(O)ccc(O)c2C(=O)c2c(NCCNCCO)ccc(NCCNCCO)c21 [MITOXANTRONE] |  |  |  |  |  |  |  |  |  |  |  |  |  |  |  |  | 15.3 |
| CC(=O)Nc1ccc(CNc2ccsc2C(=O)Nc2ccc(OC(F)(F)F)cc2)cc1 | < 40 | < 40 | < 40 | < 40 | < 40 | < 40 | < 40 | < 40 | < 40 | < 40 | < 40 | < 40 | < 40 | < 40 | < 40 | < 40 |  |
| O=C(Nc1ccc(OC(F)(F)F)cc1)c1sccc1NCc1ccccc1N=C=S | < 40 | < 40 | < 40 | < 40 | < 40 | < 40 | < 40 | < 40 | < 40 | < 40 | < 40 | < 40 | < 40 | < 40 | < 40 | < 40 |  |
| CC(=O)Nc1ccccc1CNc1ccsc1C(=O)Nc1ccc(OC(F)(F)F)cc1 | < 40 | < 40 | < 40 | < 40 | < 40 | < 40 | < 40 | < 40 | < 40 | < 40 | < 40 | < 40 | < 40 | < 40 | < 40 | < 40 |  |
| Nc1ccccc1CNc1ccsc1C(=O)Nc1ccc(OC(F)(F)F)cc1 | < 40 | < 40 | < 40 | < 40 | < 40 | < 40 | < 40 | < 40 | < 40 | < 40 | < 40 | < 40 | < 40 | < 40 | < 40 | < 40 |  |
| O=C(Nc1ccc(OC(F)(F)F)cc1)c1sccc1NCc1ccncc1[N+](=O)[O-] |  |  |  | 80 |  |  | < 40 | < 40 |  | < 40 |  |  |  |  |  |  |  |
| O=C(CBr)Nc1cccc(CN2C(=O)CN(c3ccc(OC(F)(F)F)cc3)C(=O)c3sccc32)c1 |  |  |  | 41 |  |  | < 40 | < 40 |  | < 40 |  |  |  |  |  |  |  |
| Nc1cnccc1CNc1ccsc1C(=O)Nc1ccc(OC(F)(F)F)cc1 | 41 |  |  | 91 | 41 |  | 88 | 50 |  | 57 |  |  |  |  | 47 |  |  |
| CC(=O)Nc1cc(CNc2ccsc2C(=O)Nc2ccc(OC(F)(F)F)cc2)ccn1 |  |  |  | 102 |  |  | 101 | 101 |  | 81 |  |  |  |  |  |  |  |
| Nc1ccc(CNc2ccsc2C(=O)Nc2ccc(OC(F)(F)F)cc2)cc1 | < 40 | < 40 | < 40 | < 40 | < 40 | < 40 | < 40 | < 40 | < 40 | < 40 | < 40 | < 40 | < 40 | < 40 | < 40 | < 40 |  |
